According to PMC4298701 (Diabetes, 2007):
pIC50: −log10 of the molar value.

Columns and labels:
sphingomyelinase = target: T1, sphingomyelinase (Homo sapiens, UniProt P17405); experiment: Sphingomyelinase inhibition; format: biochemical; conditions: at a concentration <1 μmol/l
T1 sequence (P17405 47-631): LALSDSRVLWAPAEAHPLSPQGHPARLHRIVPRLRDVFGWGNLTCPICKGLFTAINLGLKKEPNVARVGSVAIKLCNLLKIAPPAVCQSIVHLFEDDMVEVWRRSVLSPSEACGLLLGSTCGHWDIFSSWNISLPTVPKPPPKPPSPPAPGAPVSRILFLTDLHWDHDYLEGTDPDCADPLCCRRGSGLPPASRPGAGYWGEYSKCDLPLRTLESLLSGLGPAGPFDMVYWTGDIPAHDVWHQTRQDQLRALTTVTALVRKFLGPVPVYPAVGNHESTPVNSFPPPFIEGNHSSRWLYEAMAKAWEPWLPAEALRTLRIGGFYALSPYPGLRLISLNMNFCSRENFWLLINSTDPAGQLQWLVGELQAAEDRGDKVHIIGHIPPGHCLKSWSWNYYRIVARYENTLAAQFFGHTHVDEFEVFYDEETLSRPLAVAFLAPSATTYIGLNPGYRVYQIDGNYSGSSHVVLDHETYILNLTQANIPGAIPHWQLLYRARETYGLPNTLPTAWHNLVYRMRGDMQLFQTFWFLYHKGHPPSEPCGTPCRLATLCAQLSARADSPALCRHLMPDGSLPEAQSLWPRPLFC

acid α-glucosidase = acid α-glucosidase (Homo sapiens, UniProt P10253); experiment: Acid α-glucosidase inhibition; format: biochemical; conditions: at a concentration <1 μmol/l
[1] = test system: endoplasmic reticulum–trimming α-glucosidases; experiment: ER-trimming α-glucosidases inhibition; format: biochemical; conditions: at a concentration <1 μmol/l
[2] = target: debranching enzyme (α-1, 6-glucosidase) (Homo sapiens, UniProt P35573); experiment: Debranching enzyme, erythrocyte preparation; format: biochemical; conditions: at a concentration <1 μmol/l; data not shown
glycogen synthase = experiment: Glycogen synthase inhibition; format: biochemical; conditions: at a concentration <1 μmol/l; data not shown
sucrase = sucrase (Rattus norvegicus, UniProt P23739); experiment: Sucrase, homogenates of freshly isolated rat intestine; format: biochemical; conditions: read-out: IC50 sucrase; rat intestine homogenate
maltase = experiment: Maltase, homogenates of freshly isolated rat intestine; format: biochemical; conditions: read-out: IC50 maltase; rat intestine homogenate
3T3-L1 adipocytes [3] = experiment: Sphingolipid content of 3T3-L1 adipocytes; format: cell-based; conditions: TNF-α 0.6 nmol/l + AMP-DNM 10 μmol/l, 24 h, mean ± SE
3T3-L1 adipocytes [4] = experiment: Insulin signaling in TNF-α-treated 3T3-L1 adipocytes; format: cell-based; conditions: 10 μmol/l AMP-DNM, TNF-α 0.6 nmol/l, 24 h
3T3-L1 adipocytes [5] = experiment: Cell surface expression of GM3; format: cell-based; conditions: 10 μmol/l AMP-DNM, TNF-α 0.6 nmol/l, 24 h
Outline: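 Fully differentiated 3T3-L1 adipocytes were serum-deprived in DMEM plus 1% BSA and treated for 24 h with vehicle, test compound (10 μmol/l) and/or TNF-α (0.6 nmol/l). Basal cells (no insulin) were stained with monoclonal anti-GM3 and FITC- or Alexa 488-conjugated secondary antibody, then read by flow cytometry as % viable cells GM3-positive. Means ± SE of four independent experiments.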

[6] = Plasma levels of AMP-DNM in mice; format: in vivo
Outline: (§1)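 Plasma test compound was measured by HPLC followed by mass spectrometry, with blood taken by tail vein, retro-orbital or cardiac puncture. Half-life was determined in mice and rats. For plasma concentration, six-week-old C57Bl/6J mice (n = 4) were dosed at 25 mg·kg−1·day−1 for 14 days and sampled during treatment; mean ± SE.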

[7] = Plasma levels of AMP-DNM in rats; format: in vivo
Outline: as §1

[8] = Plasma levels, accumulation and metabolism after administration to rodents; format: in vivo
[9] = In vitro incubation with microsomes; format: in vitro ADME; conditions: 4 h; not shown
rodents = experiment: Tolerability in rodents; format: in vivo; conditions: up to 100 mg · kg−1 · day−1 for 2 months
C57Bl/6J mice = experiment: Ceramide and glycosphingolipids in liver and muscle of normal C57Bl/6J mice; format: in vivo
ob/ob mice [10] = experiment: Ceramide and glucosylceramide in liver and muscle of ob/ob mice; format: in vivo
ob/ob mice [11] = experiment: Hyperinsulinemic-euglycemic clamp in ob/ob mice; format: in vivo; conditions: 25 mg · kg body wt−1 · day−1, clamp
ob/ob mice [12] = experiment: Glucose homeostasis, A1C and liver lipids/glycogen in ob/ob mice; format: in vivo
Outline: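 ob/ob mice (C57Bl/6J background) were fed diet containing test compound at 25 mg·kg−1·day−1, with wild-type mice as reference; A1C was measured after 9 weeks. For oral glucose tolerance, animals were fasted >6 h and gavaged with glucose (1 or 2 g/kg). […] Means ± SE; two-tailed Student's t test.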

ZDF rats [13] = experiment: Ceramide and glycosphingolipid levels in liver of ZDF rats; format: in vivo; conditions: mean ± SD
ZDF rats [14] = experiment: A1C in ZDF rats; format: in vivo
[15] = test system: C57Bl/6J mice fed a high-fat diet; experiment: Glucose homeostasis in high-fat diet-induced glucose-intolerant C57Bl/6J mice; format: in vivo; conditions: high-fat diet C57Bl/6J mice, 2 weeks, ± SD
Outline: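 C57Bl/6J mice were made glucose-intolerant by 4 weeks on a high-fat diet (16.4% protein, 25.5% carbohydrate, 58.0% fat). They then received test compound by daily oral gavage at 0, 5 or 25 mg·kg−1·day−1 for 2 weeks, n = 8 per group. Fasted blood glucose was measured; means ± SD.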

[16] = with insulin (100 nmol/l, 5 min)
[17] = oral administration of 25 mg/kg body wt
[18] = C57Bl/6J mice, 25 mg · kg−1 · day−1, 14 days
[19] = normal C57Bl/6J mice, 25 mg AMP-DNM/kg, 2 weeks, mean ± SD
[20] = 25 mg AMP-DNM/kg, 2 weeks, mean ± SD
[21] = ob/ob mice, 25 mg · kg body wt−1 · day−1

sucrase, sequence (P23739 1014-1841 limits assumed): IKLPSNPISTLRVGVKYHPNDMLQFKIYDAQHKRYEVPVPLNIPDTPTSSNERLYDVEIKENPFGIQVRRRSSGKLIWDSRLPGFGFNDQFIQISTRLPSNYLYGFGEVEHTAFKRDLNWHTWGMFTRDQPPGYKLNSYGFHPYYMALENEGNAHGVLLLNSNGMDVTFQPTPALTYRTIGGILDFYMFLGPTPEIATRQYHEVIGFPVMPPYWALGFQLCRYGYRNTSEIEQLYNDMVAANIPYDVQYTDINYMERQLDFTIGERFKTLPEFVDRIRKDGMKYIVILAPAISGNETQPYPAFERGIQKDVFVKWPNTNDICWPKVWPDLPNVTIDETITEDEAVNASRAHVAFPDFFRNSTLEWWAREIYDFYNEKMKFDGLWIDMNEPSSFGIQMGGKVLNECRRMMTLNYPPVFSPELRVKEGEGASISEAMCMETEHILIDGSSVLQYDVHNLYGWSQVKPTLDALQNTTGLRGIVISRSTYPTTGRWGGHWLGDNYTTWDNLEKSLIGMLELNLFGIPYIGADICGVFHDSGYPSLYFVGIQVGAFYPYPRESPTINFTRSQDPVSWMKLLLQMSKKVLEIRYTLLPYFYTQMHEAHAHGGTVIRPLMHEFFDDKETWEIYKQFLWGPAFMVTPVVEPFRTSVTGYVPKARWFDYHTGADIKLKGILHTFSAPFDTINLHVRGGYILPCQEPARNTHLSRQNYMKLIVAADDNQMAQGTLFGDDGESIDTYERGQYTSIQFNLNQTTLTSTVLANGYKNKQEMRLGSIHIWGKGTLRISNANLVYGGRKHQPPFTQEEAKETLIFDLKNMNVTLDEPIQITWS
sucrase, sequence (P23739 1-1013 partner limits assumed): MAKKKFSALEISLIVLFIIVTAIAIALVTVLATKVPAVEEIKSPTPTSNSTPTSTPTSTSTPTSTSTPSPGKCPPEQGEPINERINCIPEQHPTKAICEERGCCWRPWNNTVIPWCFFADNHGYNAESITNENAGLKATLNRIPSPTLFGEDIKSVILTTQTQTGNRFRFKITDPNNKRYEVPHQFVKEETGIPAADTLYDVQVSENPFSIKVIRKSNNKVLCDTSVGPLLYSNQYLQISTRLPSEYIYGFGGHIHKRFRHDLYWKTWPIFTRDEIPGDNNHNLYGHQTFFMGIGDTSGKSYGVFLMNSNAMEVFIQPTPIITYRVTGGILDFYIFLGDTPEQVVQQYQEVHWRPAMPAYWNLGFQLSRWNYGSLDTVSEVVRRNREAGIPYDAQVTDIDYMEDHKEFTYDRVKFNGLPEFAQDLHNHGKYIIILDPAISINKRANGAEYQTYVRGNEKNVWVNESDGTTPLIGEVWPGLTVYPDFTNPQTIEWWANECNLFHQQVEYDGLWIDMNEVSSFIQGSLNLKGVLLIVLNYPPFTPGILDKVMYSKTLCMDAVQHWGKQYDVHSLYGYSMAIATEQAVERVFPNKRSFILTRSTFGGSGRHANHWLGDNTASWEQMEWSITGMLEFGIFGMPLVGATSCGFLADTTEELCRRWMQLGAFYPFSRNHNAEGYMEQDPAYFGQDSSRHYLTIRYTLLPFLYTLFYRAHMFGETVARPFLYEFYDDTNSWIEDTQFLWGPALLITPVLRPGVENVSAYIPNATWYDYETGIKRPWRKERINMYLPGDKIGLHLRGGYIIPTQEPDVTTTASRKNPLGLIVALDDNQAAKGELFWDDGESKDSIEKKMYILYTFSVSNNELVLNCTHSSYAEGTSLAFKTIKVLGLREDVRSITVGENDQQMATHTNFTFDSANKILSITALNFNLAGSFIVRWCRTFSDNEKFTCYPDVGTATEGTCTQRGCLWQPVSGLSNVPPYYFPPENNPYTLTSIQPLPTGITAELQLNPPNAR
debranching enzyme (α-1, 6-glucosidase), sequence (P35573 whole entry): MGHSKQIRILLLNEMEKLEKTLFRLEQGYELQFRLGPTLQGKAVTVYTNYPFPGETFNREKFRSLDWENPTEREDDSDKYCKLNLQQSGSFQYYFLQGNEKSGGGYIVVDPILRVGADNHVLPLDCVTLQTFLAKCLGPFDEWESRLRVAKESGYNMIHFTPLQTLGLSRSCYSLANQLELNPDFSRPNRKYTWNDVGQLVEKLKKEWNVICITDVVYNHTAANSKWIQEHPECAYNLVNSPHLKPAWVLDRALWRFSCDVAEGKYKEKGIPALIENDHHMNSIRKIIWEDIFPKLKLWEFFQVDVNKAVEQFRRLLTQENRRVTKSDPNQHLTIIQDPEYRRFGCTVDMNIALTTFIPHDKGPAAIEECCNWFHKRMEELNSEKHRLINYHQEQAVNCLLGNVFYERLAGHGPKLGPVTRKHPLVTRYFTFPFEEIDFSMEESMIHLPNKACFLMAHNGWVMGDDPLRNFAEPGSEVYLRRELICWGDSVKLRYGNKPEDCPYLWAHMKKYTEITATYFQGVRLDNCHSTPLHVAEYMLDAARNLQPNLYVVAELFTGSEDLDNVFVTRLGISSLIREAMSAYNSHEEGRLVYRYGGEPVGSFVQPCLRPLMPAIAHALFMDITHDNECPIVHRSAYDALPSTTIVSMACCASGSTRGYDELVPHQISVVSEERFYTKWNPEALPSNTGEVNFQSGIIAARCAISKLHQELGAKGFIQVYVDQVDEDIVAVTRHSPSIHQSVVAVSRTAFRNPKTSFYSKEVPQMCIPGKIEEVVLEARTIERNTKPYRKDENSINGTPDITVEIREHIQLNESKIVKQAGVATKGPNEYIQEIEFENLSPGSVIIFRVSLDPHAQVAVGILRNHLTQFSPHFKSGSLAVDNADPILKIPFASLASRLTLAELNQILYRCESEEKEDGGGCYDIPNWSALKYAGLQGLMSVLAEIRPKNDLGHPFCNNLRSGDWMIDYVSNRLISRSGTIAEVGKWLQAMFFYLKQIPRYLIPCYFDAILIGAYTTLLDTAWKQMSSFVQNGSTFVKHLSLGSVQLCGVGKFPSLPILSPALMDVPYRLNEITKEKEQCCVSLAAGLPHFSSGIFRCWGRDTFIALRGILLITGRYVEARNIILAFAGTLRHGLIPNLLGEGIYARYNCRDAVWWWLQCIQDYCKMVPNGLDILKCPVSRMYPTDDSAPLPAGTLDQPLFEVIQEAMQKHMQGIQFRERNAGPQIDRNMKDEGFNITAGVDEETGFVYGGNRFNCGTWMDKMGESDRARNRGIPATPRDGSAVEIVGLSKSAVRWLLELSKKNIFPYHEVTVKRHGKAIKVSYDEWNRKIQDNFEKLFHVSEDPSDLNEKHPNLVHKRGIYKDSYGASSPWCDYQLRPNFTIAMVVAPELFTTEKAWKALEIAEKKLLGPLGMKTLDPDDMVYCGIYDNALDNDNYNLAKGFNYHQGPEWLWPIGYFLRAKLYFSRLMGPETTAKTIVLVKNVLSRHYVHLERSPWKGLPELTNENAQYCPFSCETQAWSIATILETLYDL

SMILES: OC[C@@H]1[C@@H](O)[C@H](O)[C@@H](O)CN1CCCCCOCC12CC3CC(CC(C3)C1)C2 [AMP-DNM, N-(5′-adamantane-1′-yl-methoxy)-pentyl-1-deoxynojirimycin]
- inhibition of sphingomyelinase activity (sphingomyelinase): no significant inhibition
- inhibition of acid α-glucosidase activity (acid α-glucosidase): no significant inhibition
- inhibition of endoplasmic reticulum–trimming α-glucosidases [1]: no significant inhibition
- effect on cytosolic debranching enzyme [2]: unaffected
- effect on glycogen synthase (glycogen synthase): unaffected
- pIC50 (sucrase): 5.35
- pIC50 (maltase): 4.74
- Ceramide (3T3-L1 adipocytes [3]; [16]): 1,241 ± 99 pmol/well
- GM3 (3T3-L1 adipocytes [3]; [16]): 1,988 ± 169 pmol/well
- Ceramide (3T3-L1 adipocytes [3]; without insulin): 1,241 ± 88 pmol/well
- GM2 (3T3-L1 adipocytes [3]; without insulin): 267 ± 18 pmol/well
- GM3 (3T3-L1 adipocytes [3]; without insulin): 2,205 ± 138 pmol/well
- TNF-α-impaired insulin receptor autophosphorylation, IRS-1 tyrosine phosphorylation and Ser-473 phosphorylation of Akt (3T3-L1 adipocytes [4]): significantly ameliorated
- TNF-α-increased cell surface levels of GM3 gangliosides (3T3-L1 adipocytes [5]): blocked
- plasma concentration of AMP-DNM ([6]; C57Bl/6J mice, 25 mg · kg body wt−1 · day−1 for 14 days, mean ± SE): 108 ± 6 nM
- plasma half-life ([6]; mice): ~ 3.1 h
- plasma half-life [7]: ~4.2 h
- accumulation with daily exposure ([8]; daily exposure over 28 days): does not accumulate
- in vivo metabolism (mass spectrometric analysis of urine and plasma) ([8]; in vivo): No significant in vivo metabolism
- maximal plasma concentration [8, 17]: 5 µmol/L
- time of maximal plasma concentration [8, 17]: 30 min
- recovered after in vitro incubation with microsomes [9]: More than 90%
- overt toxicity (rodents): did not result in any overt toxicity
- reduction of ganglioside GM3 in liver (C57Bl/6J mice; [18]): 28 ± 6%
- reduction of liver glucosylceramide (C57Bl/6J mice; [18]): 41 ± 5%
- Cer, liver (C57Bl/6J mice; [19]): 10.31 ± 0.96 nmol/mg protein
- Cer, muscle (C57Bl/6J mice; [19]): 1.47 ± 0.22 nmol/mg protein
- GlcCer, liver (C57Bl/6J mice; [19]): 1.24 ± 0.09 nmol/mg protein
- GlcCer, muscle (C57Bl/6J mice; [19]): 0.89 ± 0.22 nmol/mg protein
- Cer, liver (ob/ob mice [10]; [20]): 95.9 ± 11.6 nmol/mg protein
- Cer, muscle (ob/ob mice [10]; [20]): 1.29 ± 0.24 nmol/mg protein
- GlcCer, liver (ob/ob mice [10]; [20]): 2.24 ± 0.14 nmol/mg protein
- GlcCer, muscle (ob/ob mice [10]; [20]): 1.41 ± 0.16 nmol/mg protein
- decrease of glucosylceramide content of muscle (ob/ob mice [10]; 25 mg · kg−1 · day−1, two weeks): 45 ± 23%
- decrease in hepatic glucose production (Ra) (ob/ob mice [11]): ~ 26%
- increase in glucose disposal (Rd) (ob/ob mice [11]): ~ 29%
- whole-body insulin sensitivity (ob/ob mice [11]): marked improvement
- triglyceride concentration in liver (ob/ob mice [12]; AMP-DNM-fed ob/ob mice): 80 ± 11 nmol/mg liver
- blood glucose concentrations (ob/ob mice [12]; [21]): pronounced reduction
- effect on body weight or food intake (ob/ob mice [12]; [21]): no significant effect
- A1C concentration (ob/ob mice [12]; ob/ob mice, 25 mg · kg body wt−1 · day−1 for 9 weeks): 4.82 ± 0.85%
- AUC of blood glucose concentrations, oral glucose tolerance test (ob/ob mice [12]; ob/ob mice, 25 mg/kg for 8 days, glucose 1 g/kg body wt, ± SD): 13.21 ± 1.43 arbitrary units per minute
- Liver Ceramide (ZDF rats [13]; 5 mg · kg−1 · day−1, 10 weeks): 416 ± 24 nmol/g wet wt
- Liver GDA1 (ZDF rats [13]; 5 mg · kg−1 · day−1, 10 weeks): 15.5 ± 1.7 nmol/g wet wt
- Liver GM1 (ZDF rats [13]; 5 mg · kg−1 · day−1, 10 weeks): 11.4 ± 2.2 nmol/g wet wt
- Liver GM2 (ZDF rats [13]; 5 mg · kg−1 · day−1, 10 weeks): 5.9 ± 0.9 nmol/g wet wt
- Liver GM3 (ZDF rats [13]; 5 mg · kg−1 · day−1, 10 weeks): 21.3 ± 2.9 nmol/g wet wt
- Liver Glucosylceramide (ZDF rats [13]; 5 mg · kg−1 · day−1, 10 weeks): 53.4 ± 5.7 nmol/g wet wt
- Liver Ceramide (ZDF rats [13]; 25 mg · kg−1 · day−1, 10 weeks): 451 ± 37 nmol/g wet wt
- Liver GDA1 (ZDF rats [13]; 25 mg · kg−1 · day−1, 10 weeks): 7.9 ± 0.9 nmol/g wet wt
- Liver GM1 (ZDF rats [13]; 25 mg · kg−1 · day−1, 10 weeks): 5.6 ± 1.1 nmol/g wet wt
- Liver GM2 (ZDF rats [13]; 25 mg · kg−1 · day−1, 10 weeks): 4.8 ± 0.8 nmol/g wet wt
- Liver GM3 (ZDF rats [13]; 25 mg · kg−1 · day−1, 10 weeks): 17.3 ± 2.7 nmol/g wet wt
- Liver Glucosylceramide (ZDF rats [13]; 25 mg · kg−1 · day−1, 10 weeks): 47.4 ± 5.2 nmol/g wet wt
- A1C (ZDF rats [14]; 25 mg · kg−1 · day−1, 9 weeks): 6.31 ± 0.68%
- A1C (ZDF rats [14]; 60 mg · kg body wt−1 · day−1, 10 weeks, separate experiment): 5.4 ± 0.4%
- fasting blood glucose ([15]; 5 mg · kg−1 · day−1 oral gavage): 9.46 ± 0.26 mmol/L
- fasting blood glucose ([15]; 25 mg · kg−1 · day−1 oral gavage): 7.74 ± 0.40 mmol/L
